Experimental data as given in ChEMBL document CHEMBL1759951, “Furostanol saponins from the rhizomes of Dioscorea japonica and their effects on NGF induction” (Bioorg Med Chem Lett, 2011).

Assays:
C6 = assay: Induction of NGF production in rat C6 cells at 20 uM after 24 hrs by ELISA relative to untreated control; format: functional
Method in brief: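 C6 glioma cells treated at 20 μM for 24 h; NGF released into C6-conditioned medium quantified by ELISA, reported as percentage of untreated control. Means ± SD from three independent experiments run in triplicate; Student's t-test versus control, p < 0.05.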

[1] = Cytotoxicity against rat C6 cells assessed as viable cells at 20 uM after 24 hrs by MTT assay; format: cell-based; details: read-out: Activity
Method in brief: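 C6 rat glioma cells exposed to test agent at 20 μM for 24 h; viability read by MTT and expressed as percentage of untreated control. Means ± SD of three independent experiments, each in triplicate; significance versus control by Student's t-test (p < 0.05).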

| SMILES | Activity (C6) [%] | viability at 24 h, 20 µM [1] [%] |
| --- | --- | --- |
| COc1cc(O)cc(CCc2ccccc2O)c1 [BATATASIN IV] | 106.1 | 95 |
| COCC(=O)c1ccc(O)cc1 | 105.6 | 99.8 |
| CC[C@H](CC[C@@H](C)[C@H]1CC[C@H]2[C@@H]3CC=C4C[C@@H](O)CC[C@]4(C)[C@H]3CC[C@]12C)C(C)C [BETA-SITOSTEROL] | 106.1 | 104 |
| CC1=CC(=O)CC(C)(C)[C@@]1(O)/C=C/[C@@H](C)O [BLUMENOL A] | 122.2 | 101 |
| CCCCO[C@]1(CO)O[C@H](CO)[C@@H](O)[C@@H]1O | 117.5 | 102 |
| Oc1cc(O)cc(CCc2ccccc2)c1 [DIHYDROPINOSYLVIN] | 117 | 105 |
| C[C@H](CC[C@@]1(O)O[C@H]2C[C@H]3[C@@H]4CC=C5C[C@@H](O[C@@H]6O[C@H](CO)[C@@H](O[C@@H]7OC[C@H](O)[C@H](O)[C@H]7O)[C@H](O)[C@H]6O[C@@H]6O[C@@H](C)[C@H](O)[C@@H](O)[C@H]6O)CC[C@]5(C)[C@H]4CC[C@]3(C)[C@H]2[C@@H]1C)CO[C@@H]1O[C@H](CO)[C@@H](O)[C@H](O)[C@H]1O [COREAJAPONINS A] | 107.2 | 106 |
| COc1cc(O)cc(CCc2ccccc2OC)c1 [STILBOSTEMINN] | 104.6 | 104 |
| NC(=O)NC1NC(=O)NC1=O (centres undefined) [ALLANTOIN] | 102.4 | 100 |
| CO[C@]1(CC[C@@H](C)CO[C@@H]2O[C@H](CO)[C@@H](O)[C@H](O)[C@H]2O)O[C@H]2C[C@H]3[C@@H]4CC=C5C[C@@H](O[C@@H]6O[C@H](CO)[C@@H](O[C@@H]7OC[C@H](O)[C@H](O)[C@H]7O)[C@H](O)[C@H]6O[C@@H]6O[C@@H](C)[C@H](O)[C@@H](O)[C@H]6O)CC[C@]5(C)[C@H]4CC[C@]3(C)[C@H]2[C@@H]1C [COREAJAPONINS B] | 132.9 | 98 |
| CC(=O)CCc1ccc(O)cc1 [RASPBERRYKETONE] | 106.8 | 101 |
| COc1cc(CC[C@@H](O)C[C@@H](O)CCc2ccc(O)c(OC)c2)ccc1O | 120.7 | 102 |
